Measurements: PMC6541390 (Biochemistry, 2010)
Several values for one entry are separate records, joined by “and”; a condition that tells them apart may be missing. Equal entries are not always repeated. Where two headings read alike, the source gives them in different places.

Legend:
[1] = biological target: T1, Escherichia coli biotin synthase (BS) (Escherichia coli, UniProt P12996); test: Screen for BS inhibition by products and product-related compounds; format: biochemical; settings: for inhibition of BS in the screen: inhibitor 500 μM alone, AdoMet 100 μM, BS 25 μM, 30 min, 37 °C
In short: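 Anaerobic: BS (25 μM) in 50 mM Tris-HCl, 100 mM KCl, 5 mM DTT, pH 8.0, reconstituted 5 min with Na2S and FeCl3 (200 μM each). Flavodoxin 25 μM, its NADP+ reductase 4 μM, NADPH 1 mM and DTB 50 μM added for 5 min, then AdoMet 100 μM and candidate (500 μM). 30 min, 37 °C; biotin, dAH, MDTB by HPLC; duplicates averaged, normalised to no-inhibitor sample.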

[2] = biological target: rat catechol O-methyltransferase; settings: cited from earlier work
[3] = biological target: T2, E. coli MTAN (5′-methylthioadenosine/S-adenosyl-L-homocysteine nucleosidase) (Escherichia coli, UniProt P0AF12); settings: identical assay conditions; ref Lee et al. (32); cited from earlier work
[4] = biological target: T1, Escherichia coli biotin synthase (BS); format: biochemical; settings: for Ki: BS 25 μM, 30 min, 37 °C
[5] = system: E. coli cytosine 5-methyltransferase; settings: cited from earlier work
[6] = biological target: T1, Escherichia coli biotin synthase (BS); test: Equilibrium UV/visible titration of AdoHcy binding to reconstituted BS
[7] = biological target: T1, Escherichia coli biotin synthase (BS); test: Titration of BS active sites with AdoHcy in the activity assay; format: biochemical; settings: extrapolation of the initial linear part of the inhibition curve
[8] = biological target: T1, Escherichia coli biotin synthase (BS); test: Effect of MTA nucleosidase on BS activity in the presence of inhibitors; format: biochemical
PFL activase = PFL activase (Escherichia coli, UniProt P0A9N4); settings: at 100 μM AdoMet; cited from earlier work
[9] = biological target: T1, Escherichia coli biotin synthase (BS); test: BS activity at varying AdoMet concentration, commercial versus pure AdoMet; format: biochemical; settings: enzymatically synthesized AdoMet, Michaelis-Menten fit; BS 25 μM
[10] = cited from earlier work
[11] = biological target: T1, Escherichia coli biotin synthase (BS); settings: read-out: Kd AdoMet; cited from earlier work
BS = settings: 30 μM dAH, 90 min assay; cited from earlier work
E. coli BS = E. coli BS (Escherichia coli, UniProt P12996); settings: high AdoMet concentration, 3 h at 37 °C; cited from earlier work
[12] = biological target: T2, E. coli MTAN (5′-methylthioadenosine/S-adenosyl-L-homocysteine nucleosidase); test: MTA/AdoHcy nucleosidase activity assay; format: biochemical
DNA methyltransferases = settings: binding cooperatively with DNA; cited from earlier work
[13] = Ki, inhibitor alone, competitive with AdoMet

T2 sequence (P0AF12 whole entry): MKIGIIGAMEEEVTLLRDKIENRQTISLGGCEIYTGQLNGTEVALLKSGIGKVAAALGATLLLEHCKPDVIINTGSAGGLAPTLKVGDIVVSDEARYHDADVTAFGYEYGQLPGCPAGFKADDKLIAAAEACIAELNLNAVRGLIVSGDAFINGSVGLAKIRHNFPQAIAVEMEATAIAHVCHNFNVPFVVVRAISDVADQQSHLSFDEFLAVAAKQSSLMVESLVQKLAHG
T1 sequence (P12996 whole entry): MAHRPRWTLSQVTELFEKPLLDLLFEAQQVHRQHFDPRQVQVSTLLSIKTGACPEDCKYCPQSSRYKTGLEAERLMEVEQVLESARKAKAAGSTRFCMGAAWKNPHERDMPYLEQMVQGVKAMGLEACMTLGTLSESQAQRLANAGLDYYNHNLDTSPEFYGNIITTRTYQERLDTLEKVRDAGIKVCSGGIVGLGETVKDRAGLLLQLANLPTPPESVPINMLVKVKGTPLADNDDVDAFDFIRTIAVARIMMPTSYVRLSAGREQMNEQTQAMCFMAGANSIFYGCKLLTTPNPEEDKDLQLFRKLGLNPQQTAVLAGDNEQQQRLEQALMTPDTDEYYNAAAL
Chain of PFL activase (P0A9N4 2-246): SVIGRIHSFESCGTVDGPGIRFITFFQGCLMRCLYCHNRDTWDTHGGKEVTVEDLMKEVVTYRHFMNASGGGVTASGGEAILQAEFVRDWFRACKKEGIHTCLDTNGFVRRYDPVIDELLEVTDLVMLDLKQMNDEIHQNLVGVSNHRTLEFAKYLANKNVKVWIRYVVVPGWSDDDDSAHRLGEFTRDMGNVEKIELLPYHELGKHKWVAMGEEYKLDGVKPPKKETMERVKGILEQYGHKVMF
Chain of E. coli BS (P12996 whole entry): as the sequence (P12996 whole entry) above

Q: With 5′-methylthioadenosine [MTA] as the molecule, how does the “inhibition of BS in the screen” value [1] read?
A: not an inhibitor

Q: For C[S+](CC[C@H](N)C(=O)[O-])C[C@H]1O[C@@H](n2cnc3c(N)ncnc32)[C@H](O)[C@@H]1O (stereo partly drawn) [(R,S)-AdoMet], which “decrease of biotin production” value ([1]; heat-racemized AdoMet, 55 μM (R,S)-AdoMet and 100 μM (S,S)-AdoMet) is on record?
A: ~15%

Q: Which Ki [2] does the source give for Nc1ncnc2c1ncn2[C@@H]1O[C@H](CSCC[C@H](N)C(=O)O)[C@@H](O)[C@H]1O [AdoHcy, S-adenosyl-L-homocysteine] here?
A: 50 µM

Q: And the kcat [3]?
A: 2.6 s⁻¹

Q: What about the Ki ([4]; Ki AdoHcy, fit to eq 1 with a, b, c = 1 and d = 0, AdoMet 100-500 μM) of the same molecule?
A: ≤ 0.65 µM and 0.4 to 1.2 µM and < 0.65 µM and 0.65 µM

Q: What about the “inhibition of BS in the screen” value [1] of the same molecule?
A: no detectable biotin produced

Q: And the “level of MDTB intermediate relative to control” value ([1]; inhibitor 500 μM, 30 min assay)?
A: less MDTB than the control sample

Q: And the Ki [5]?
A: 14 µM

Q: What about the Kd [6] of the same molecule?
A: 0.54 ± 0.15 µM

Q: And the “AdoHcy binding sites per BS dimer” value ([6]; equilibrium titration, BS 50 μM)?
A: 1.5 sites per dimer

Q: And the koff ([6]; read-out: koff, inhibitor dissociation)?
A: ≥ 10 s⁻¹

Q: What about the “AdoHcy equivalents (sites) per BS dimer for complete inhibition” value [7] of the same molecule?
A: 0.85 equiv per dimer

Q: What about the “BS activity on addition of MTAN” value ([8]; MTAN 200 nM) of the same molecule?
A: only partially restored

Q: What about the “decrease of BS activity” value ([8]; inhibitor 50 μM (each), without MTAN, BS 25 μM, 37 °C) of the same molecule?
A: ~ 95%

Q: And the IC50 (PFL activase)?
A: ~20 µM

Q: Which results are given for C[S+](CC[C@H](N)C(=O)[O-])C[C@H]1O[C@@H](n2cnc3c(N)ncnc32)[C@H](O)[C@@H]1O (stereo partly drawn) [AdoMet, S-adenosyl-L-methionine]?
A: Vmax [9]: 0.52 µM/min; t½ of spontaneous racemization at the sulfonium center ([10]; 37 °C): 107 h; t½ of spontaneous degradation to MTA ([10]; physiological conditions): 42 h; Kd [11]: 2.3 µM

Q: Which “inhibition of BS in the screen” value [1] does the source give for NC(CCS)C(=O)O (centres unmarked) [Homocysteine] here?
A: not an inhibitor

Q: Which “inhibition of BS in the screen” value [1] does the source give for O=C(O)CCCC[C@@H]1SC[C@@H]2NC(=O)N[C@@H]21 [biotin] here?
A: neither biotin nor iminobiotin, the guanido analogue of biotin, is a significant inhibitor

Q: What does the source list for C[C@H]1O[C@@H](n2cnc3c(N)ncnc32)[C@H](O)[C@@H]1O [dAH, 5′-deoxyadenosine]?
A: Ki [4, 13]: 20 µM; enhancement of dAH inhibition by cooperative binding with methionine ([4]; excess methionine): 3 fold; inhibition of BS in the screen [1]: inhibitors; concentration of MDTB intermediate relative to the control sample ([1]; inhibitor 500 μM, 30 min assay): 3–4 times; inhibition of biotin production (BS): ~ 90%; IC50 (E. coli BS): ~400 µM; turnover rate (kcat) faster than with AdoHcy [12]: 2 fold; turnover rate (kcat) faster than with MTA [12]: 1.7 fold; weaker affinity (Km) for MTA nucleosidase as compared to MTA [12]: 5.8 fold; kcat ([12]; MTAN 12 nM, 50 mM sodium phosphate pH 7.5): 5.1 s⁻¹

Q: For N=C1N[C@H]2[C@H](CS[C@H]2CCCCC(=O)O)N1 [iminobiotin], which “inhibition of BS in the screen” value [1] is on record?
A: neither biotin nor iminobiotin, the guanido analogue of biotin, is a significant inhibitor

Q: With CSCC[C@H](N)C(=O)O [methionine] as the molecule, how does the Ki [4, 13] read?
A: 100 µM

Q: And the “inhibition of BS in the screen” value [1]?
A: inhibitors

Q: Which Ki [4, 13] does the source give for Nc1ncnc2c1ncn2[C@@H]1O[C@H](C[C@@H](N)CC[C@H](N)C(=O)O)[C@@H](O)[C@H]1O [sinefungin] here?
A: 40 to 140 µM and 75 µM

Q: What about the “inhibition of BS in the screen” value [1] of the same molecule?
A: inhibitor with a decrease in activity comparable to that observed for dAH

Q: And the “level of MDTB intermediate relative to control” value ([1]; inhibitor 500 μM, 30 min assay)?
A: less MDTB than the control sample

Q: What about the Ki (DNA methyltransferases) of the same molecule?
A: ~0.01 µM
